Results from ChEMBL document CHEMBL4007408, “Identification of Novel Triazole-Based Nicotinamide Phosphoribosyltransferase (NAMPT) Inhibitors Endowed with Antiproliferative and Antiinflammatory Activity” (J Med Chem, 2017).
The source made the active and inactive calls. The rule behind the calls is not given here.

How the values were obtained:
[1] = molecular target: Nicotinamide phosphoribosyltransferase (Mus musculus, UniProt Q99KQ4); assay: Inhibition of recombinant mouse NAMPT expressed in bacterial expression system using nicotinamide as substrate after 1 hr by fluorescence based NMNAT-3 enzyme coupled assay; details: read-out: IC50
Chain of Nicotinamide phosphoribosyltransferase (Mus musculus, UniProt Q99KQ4) (Q99KQ4 whole entry): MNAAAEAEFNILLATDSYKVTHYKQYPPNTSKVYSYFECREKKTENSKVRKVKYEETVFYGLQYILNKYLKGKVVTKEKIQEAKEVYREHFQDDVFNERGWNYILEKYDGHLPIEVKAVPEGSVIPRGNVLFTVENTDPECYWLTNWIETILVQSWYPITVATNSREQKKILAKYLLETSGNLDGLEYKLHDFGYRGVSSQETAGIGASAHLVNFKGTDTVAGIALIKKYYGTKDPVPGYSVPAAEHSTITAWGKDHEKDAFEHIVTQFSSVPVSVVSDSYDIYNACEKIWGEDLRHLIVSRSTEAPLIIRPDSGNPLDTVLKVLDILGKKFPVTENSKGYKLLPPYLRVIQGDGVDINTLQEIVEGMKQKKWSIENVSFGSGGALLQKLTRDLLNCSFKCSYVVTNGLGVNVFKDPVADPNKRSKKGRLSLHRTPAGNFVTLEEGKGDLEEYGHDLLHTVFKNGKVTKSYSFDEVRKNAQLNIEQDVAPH

SH-SY5Y = assay: Cytotoxicity against human SH-SY5Y cells assessed as reduction in cell viability after 56 hrs by MTT assay; assay type: functional, cell-based; details: Homo sapiens, SH-SY5Y, 56 h; read-out: EC50
Liver [2] = assay: Stability in human liver microsomes after 60 mins by LC-ESI-MS analysis; assay type: ADME, microsome; details: 1 h
Liver [3] = assay: Stability in Wistar Han rat liver microsomes after 60 mins by LC-ESI-MS analysis; assay type: ADME, microsome; details: 1 h
[4] = Drug metabolism in Wistar Han rat liver microsomes assessed as mixed function oxidase mediated compound cleavage by measuring compound remaining after 60 mins in presence of NADPH-regenerating system by LC-UV analysis; assay type: ADME; details: read-out: Stability
How it was run: (§1)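 Substrate at 50 μM final, with rat or human liver microsomes at 1.0 mg/ml protein, in 50 mM Tris-HCl pH 7.4. Mix held 3.3 mM MgCl2, 1% acetonitrile and an NADPH-regenerating system (1.3 mM β-NADP, 3.3 mM glucose 6-phosphate, 0.4 U/ml G6PDH). Shaken 60 min at 37 °C, stopped with ice-cold acetonitrile. LC-UV gave % residual substrate versus a no-microsome control, mean of two replicates.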

[5] = Drug metabolism in human liver microsomes assessed as mixed function oxidase mediated compound cleavage by measuring compound remaining after 60 mins in presence of NADPH-regenerating system by LC-UV analysis; assay type: ADME; details: read-out: Stability; how it was run: as §1
[6] = Stability in Wistar Han rat liver microsomes assessed as mixed function oxidase mediated compound cleavage after 60 mins in presence of NADPH-regenerating system by LC-UV analysis; assay type: ADME; details: 1 h; how it was run: as §1
Liver [7] = assay: Stability in human liver microsomes assessed as mixed function oxidase mediated compound cleavage after 60 mins in presence of NADPH-regenerating system by LC-UV analysis; assay type: ADME, microsome; details: 1 h; how it was run: as §1
Liver [8] = assay: Drug metabolism in Wistar Han rat liver microsomes assessed as pyridine N-oxidation after 60 mins in presence of NADPH-regenerating system by LC-UV analysis; assay type: ADME, microsome; details: 1 h
How it was run: (§2)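 Metabolites were characterized by LC-ESI-MSn on supernatants of 60 min, 37 °C incubations. Each used 50 μM substrate with rat or human liver microsomes (1.0 mg/ml protein) in 50 mM Tris-HCl pH 7.4 with 3.3 mM MgCl2, 1% acetonitrile and an NADPH-regenerating system. Reactions were quenched with cold acetonitrile and centrifuged.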

Liver [9] = assay: Drug metabolism in human liver microsomes assessed as pyridine N-oxidation after 60 mins in presence of NADPH-regenerating system by LC-UV analysis; assay type: ADME, microsome; details: 1 h; how it was run: as §2
[10] = Half life in athymic Nu/Nu Harlan mouse at 10 mg/kg, iv administered as single dose up to 24 hrs by LC-ESI-MS analysis; assay type: ADME, organism-based; details: in vivo
[11] = AUC in athymic Nu/Nu Harlan mouse at 10 mg/kg, iv administered as single dose up to 24 hrs by LC-ESI-MS analysis; assay type: ADME, organism-based; set-up: time < 24 hr, dose 10 mg/kg, route intravenous; details: in vivo
[12] = Clearance in athymic Nu/Nu Harlan mouse at 10 mg/kg, iv administered as single dose up to 24 hrs by LC-ESI-MS analysis; assay type: ADME, organism-based; details: in vivo
[13] = Volume of distribution in athymic Nu/Nu Harlan mouse at 10 mg/kg, iv administered as single dose up to 24 hrs by LC-ESI-MS analysis; assay type: ADME, organism-based; details: in vivo
Mus musculus [14] = assay: Drug metabolism in athymic Nu/Nu Harlan mouse blood assessed as N-oxide metabolite formation at 10 mg/kg, iv administered as single dose up to 24 hrs by LC-ESI-MS analysis; assay type: ADME, organism-based; details: in vivo
[15] = Apparent aqueous solubility of the compound; assay type: physicochemical; details: buffer
How it was run: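 Kinetic solubility was measured by filtration. Compound from a 10 mM DMSO stock was diluted in PBS pH 7.4 to nominal 500 and 200 μM, shaken 90 min at room temperature and filtered. Filtrate was diluted 4:1 with acetonitrile and absorbance read at 260/280 nm. Concentration came from a calibration curve (3.13–500 μM in 80:20 PBS/acetonitrile, 5% DMSO; r2 >0.85) × 1.25. Run in duplicate.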

A2780 [16] = assay: Cytotoxicity against human A2780 cells assessed as reduction in cell viability; assay type: functional, cell-based
A2780 [17] = assay: Antitumor activity against human A2780 cells xenografted in athymic nu/nu Harlan mouse assessed as reduction in tumor growth at 10 mg/kg, ip bid administered for 8 consecutive days; assay type: functional, organism-based
Mus musculus [18] = assay: Toxicity in athymic nu/nu Harlan mouse xenografted with human A2780 cells assessed as body weight loss at 10 mg/kg, ip bid administered for 8 consecutive days measured through out study; assay type: organism-based; details: in vivo
Fibrosarcoma cell = assay: Antitumor activity against mouse fibrosarcoma cells allografted in athymic nu/nu Harlan mouse
Mammary cancer cell = assay: Antitumor activity against mouse mammary cancer cells allografted in athymic nu/nu Harlan mouse
Mus musculus [19] = assay: In vivo inhibition of NAMPT in DNBS-induced BALB/c mouse colitis model assessed as reduction in loss of body weight at 20 mg/kg, ip bid administered for 3 days post DNBS challenge; assay type: functional, organism-based
Mus musculus [20] = assay: In vivo inhibition of NAMPT in DNBS-induced BALB/c mouse colitis model assessed as reduction in mucosal congestion at 20 mg/kg, ip bid administered for 3 days post DNBS challenge; assay type: functional, organism-based
Mus musculus [21] = assay: In vivo inhibition of NAMPT in DNBS-induced BALB/c mouse colitis model assessed as reduction in erosion at 20 mg/kg, ip bid administered for 3 days post DNBS challenge; assay type: functional, organism-based
Mus musculus [22] = assay: In vivo inhibition of NAMPT in DNBS-induced BALB/c mouse colitis model assessed as reduction in hemorrhagic ulcerations at 20 mg/kg, ip bid administered for 3 days post DNBS challenge; assay type: functional, organism-based
Mus musculus [23] = assay: Downregulation of NAMPT expression in DNBS-induced BALB/c mouse colitis model at 20 mg/kg, ip bid administered for 3 days post DNBS challenge by Western blot analysis; assay type: functional, organism-based
Mus musculus [24] = assay: In vivo inhibition of NAMPT in DNBS-induced BALB/c mouse colitis model assessed as reduction in neutrophil infiltration by measuring myeloperoxidase levels at 20 mg/kg, ip bid administered for 3 days post DNBS challenge by ELISA; assay type: functional, organism-based
[25] = molecular target: Nicotinamide phosphoribosyltransferase (Homo sapiens, UniProt P43490); assay: Inhibition of NAMPT in human Jurkat T cells assessed as reduction in NAD levels; assay type: cell-based
Chain of Nicotinamide phosphoribosyltransferase (Homo sapiens, UniProt P43490) (P43490 whole entry): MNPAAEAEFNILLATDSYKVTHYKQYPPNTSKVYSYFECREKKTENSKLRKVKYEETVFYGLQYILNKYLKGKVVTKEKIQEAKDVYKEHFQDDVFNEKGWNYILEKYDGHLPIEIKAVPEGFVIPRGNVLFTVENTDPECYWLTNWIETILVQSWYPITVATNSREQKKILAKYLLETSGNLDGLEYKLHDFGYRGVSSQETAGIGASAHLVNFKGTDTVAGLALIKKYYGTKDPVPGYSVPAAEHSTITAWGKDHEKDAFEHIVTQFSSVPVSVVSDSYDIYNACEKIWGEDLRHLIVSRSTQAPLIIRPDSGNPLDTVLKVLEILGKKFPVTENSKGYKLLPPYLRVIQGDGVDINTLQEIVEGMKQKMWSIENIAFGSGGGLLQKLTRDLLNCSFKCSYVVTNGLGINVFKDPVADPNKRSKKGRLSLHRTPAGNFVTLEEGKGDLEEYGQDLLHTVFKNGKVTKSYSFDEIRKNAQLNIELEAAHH

Liver [26] = assay: Drug metabolism in human liver microsomes assessed as aliphatic hydroxylation of paraffin linkers by LC-ESI-MS or LC-UV analysis; assay type: ADME, microsome; how it was run: as §2
Liver [27] = assay: Drug metabolism in human liver microsomes assessed as aromatic hydroxylation of biphenyl moiety by LC-ESI-MS or LC-UV analysis; assay type: ADME, microsome; how it was run: as §2
Liver [28] = assay: Drug metabolism in human liver microsomes assessed as oxidative N-dealkylation by LC-ESI-MS or LC-UV analysis; assay type: ADME, microsome; how it was run: as §2
Liver [29] = assay: Drug metabolism in Wistar Han rat liver microsomes assessed as aliphatic hydroxylation of paraffin linkers by LC-ESI-MS or LC-UV analysis; assay type: ADME, microsome; how it was run: as §2
Liver [30] = assay: Drug metabolism in Wistar Han rat liver microsomes assessed as aromatic hydroxylation of biphenyl moiety by LC-ESI-MS or LC-UV analysis; assay type: ADME, microsome; how it was run: as §2
Liver [31] = assay: Drug metabolism in Wistar Han rat liver microsomes assessed as oxidative N-dealkylation by LC-ESI-MS or LC-UV analysis; assay type: ADME, microsome; how it was run: as §2
Liver [32] = assay: Drug level in human liver microsomes treated with N-(7-(4-(Pyridin-3-yl)-1H-1,2,3-triazol-1-yl)heptyl)-[1,1'-biphenyl]-2-carboxamide after 60 mins in presence of NADPH-regenerating system by LC-UV analysis; assay type: ADME, microsome; how it was run: as §1
Liver [33] = assay: Drug level in Wistar Han rat liver microsomes treated with N-(7-(4-(Pyridin-3-yl)-1H-1,2,3-triazol-1-yl)heptyl)-[1,1'-biphenyl]-2-carboxamide after 60 mins in presence of NADPH-regenerating system by LC-UV analysis; assay type: ADME, microsome; how it was run: as §1
Liver [34] = assay: Drug metabolism in human liver microsomes assessed as compound hydrolysis by measuring 2-aminobiphenyl formation after 60 mins by LC-ESI-MS analysis; assay type: ADME, microsome; details: 1 h
How it was run: (§3)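 Hydrolytic metabolites were identified by LC-ESI-MSn after 60 min at 37 °C. Incubations used 50 μM substrate with rat or human liver microsomes (1.0 mg/ml) in 50 mM Tris-HCl pH 7.4, 3.3 mM MgCl2 and 1% acetonitrile. Samples without the NADPH-regenerating system were also run, and residual substrate in them was measured.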

Liver [35] = assay: Drug metabolism in human liver microsomes assessed as compound hydrolysis by measuring 8-(4-(pyridin-3-yl)-1H-1,2,3-triazol-1-yl)octanoic acid formation after 60 mins by LC-ESI-MS analysis; assay type: ADME, microsome; how it was run: as §3
Liver [36] = assay: Drug metabolism in Wistar Han rat liver microsomes assessed as compound hydrolysis by measuring 2-aminobiphenyl formation after 60 mins by LC-ESI-MS analysis; assay type: ADME, microsome; details: 1 h; how it was run: as §3
Liver [37] = assay: Drug metabolism in Wistar Han rat liver microsomes assessed as compound hydrolysis by measuring 8-(4-(pyridin-3-yl)-1H-1,2,3-triazol-1-yl)octanoic acid formation after 60 mins by LC-ESI-MS analysis; assay type: ADME, microsome; how it was run: as §3

O=C(/C=C/c1cccnc1)NCCCCC1CCN(C(=O)c2ccccc2)CC1 [DAPORINAD]
IC50 [1]: 4.9 nM | EC50 (SH-SY5Y): 3.4 nM | Stability (Liver [2]): Stable | Stability (Liver [3]): Stable | remaining at 1 h [4]: 62% | remaining at 1 h [5]: 92% | Stability [6]: Stable | Stability (Liver [7]): Stable | Drug metabolism (Liver [8]): Metabolite_Detected | Drug metabolism (Liver [9]): Metabolite_Detected | half-life [10]: 22.2 min | AUC at 24 h [11]: 6470 ng·h/mL | clearance [12]: 22.8 mL/min/kg | Vd [13]: 0.8 L/kg | Drug metabolism (Mus musculus [14]): Metabolite_Detected | solubility [15]: Soluble | IC50 (A2780 [16]): 4.2 nM | inhibition (A2780 [17]): Active | Activity (Mus musculus [18]): Non-Toxic | Activity (Fibrosarcoma cell): Active | Activity (Mammary cancer cell): Active | inhibition (Mus musculus [19]): Active | inhibition (Mus musculus [20]): Active | inhibition (Mus musculus [21]): Active | inhibition (Mus musculus [22]): Active | inhibition (Mus musculus [23]): Active | inhibition (Mus musculus [24]): Active

O=C(NCCCCCCCn1cc(-c2cccnc2)nn1)c1ccccc1-c1ccccc1
IC50 [1]: 3.1 nM | EC50 (SH-SY5Y): 5.8 nM | IC50 [25]: 4.9 nM | Drug metabolism (Liver [26]): Metabolite_Detected | Stability (Liver [2]): Stable | Stability (Liver [3]): Stable | remaining at 1 h [4]: 45% | remaining at 1 h [5]: 88% | Stability [6]: Stable | Stability (Liver [7]): Stable | Drug metabolism (Liver [27]): Metabolite_Detected | Drug metabolism (Liver [28]): Metabolite_Detected | Drug metabolism (Liver [29]): Metabolite_Detected | Drug metabolism (Liver [30]): Metabolite_Detected | Drug metabolism (Liver [31]): Metabolite_Detected

NC(=O)c1ccccc1-c1ccccc1
Drug metabolism (Liver [32]): Metabolite_Detected | Drug metabolism (Liver [33]): Metabolite_Detected

O=C(O)CCCCCCn1cc(-c2cccnc2)nn1
Drug metabolism (Liver [32]): Metabolite_Detected | Drug metabolism (Liver [33]): Metabolite_Detected

O=C(CCCCCCCn1cc(-c2cccnc2)nn1)Nc1ccccc1-c1ccccc1
Drug metabolism (Liver [34]): Metabolite_Detected | Drug metabolism (Liver [35]): Metabolite_Detected | Drug metabolism (Liver [36]): Metabolite_Detected | Drug metabolism (Liver [37]): Metabolite_Detected | remaining at 1 h [4]: 26% | remaining at 1 h [5]: 45%
